Source: ChEMBL document CHEMBL3526073, “Hydralazine as a selective probe inactivator of aldehyde oxidase in human hepatocytes: estimation of the contribution of aldehyde oxidase to metabolic clearance” (Drug Metab Dispos, 2012)

Columns and labels:
Aldehyde oxidase [1] = target: T1, Aldehyde oxidase (Homo sapiens, UniProt Q06278); experiment: Drug metabolism in cryopreserved human hepatocytes assessed as aldehyde oxidase-mediated formation of oxozaleplon at 20 uM after 30 mins by LC-MS/MS analysis in presence of 1.5 mM of 1-aminobenzotriazole; assay type: ADME, cell-based, Hepatocyte; conditions: 0.5 h
T1 sequence (Q06278 whole entry): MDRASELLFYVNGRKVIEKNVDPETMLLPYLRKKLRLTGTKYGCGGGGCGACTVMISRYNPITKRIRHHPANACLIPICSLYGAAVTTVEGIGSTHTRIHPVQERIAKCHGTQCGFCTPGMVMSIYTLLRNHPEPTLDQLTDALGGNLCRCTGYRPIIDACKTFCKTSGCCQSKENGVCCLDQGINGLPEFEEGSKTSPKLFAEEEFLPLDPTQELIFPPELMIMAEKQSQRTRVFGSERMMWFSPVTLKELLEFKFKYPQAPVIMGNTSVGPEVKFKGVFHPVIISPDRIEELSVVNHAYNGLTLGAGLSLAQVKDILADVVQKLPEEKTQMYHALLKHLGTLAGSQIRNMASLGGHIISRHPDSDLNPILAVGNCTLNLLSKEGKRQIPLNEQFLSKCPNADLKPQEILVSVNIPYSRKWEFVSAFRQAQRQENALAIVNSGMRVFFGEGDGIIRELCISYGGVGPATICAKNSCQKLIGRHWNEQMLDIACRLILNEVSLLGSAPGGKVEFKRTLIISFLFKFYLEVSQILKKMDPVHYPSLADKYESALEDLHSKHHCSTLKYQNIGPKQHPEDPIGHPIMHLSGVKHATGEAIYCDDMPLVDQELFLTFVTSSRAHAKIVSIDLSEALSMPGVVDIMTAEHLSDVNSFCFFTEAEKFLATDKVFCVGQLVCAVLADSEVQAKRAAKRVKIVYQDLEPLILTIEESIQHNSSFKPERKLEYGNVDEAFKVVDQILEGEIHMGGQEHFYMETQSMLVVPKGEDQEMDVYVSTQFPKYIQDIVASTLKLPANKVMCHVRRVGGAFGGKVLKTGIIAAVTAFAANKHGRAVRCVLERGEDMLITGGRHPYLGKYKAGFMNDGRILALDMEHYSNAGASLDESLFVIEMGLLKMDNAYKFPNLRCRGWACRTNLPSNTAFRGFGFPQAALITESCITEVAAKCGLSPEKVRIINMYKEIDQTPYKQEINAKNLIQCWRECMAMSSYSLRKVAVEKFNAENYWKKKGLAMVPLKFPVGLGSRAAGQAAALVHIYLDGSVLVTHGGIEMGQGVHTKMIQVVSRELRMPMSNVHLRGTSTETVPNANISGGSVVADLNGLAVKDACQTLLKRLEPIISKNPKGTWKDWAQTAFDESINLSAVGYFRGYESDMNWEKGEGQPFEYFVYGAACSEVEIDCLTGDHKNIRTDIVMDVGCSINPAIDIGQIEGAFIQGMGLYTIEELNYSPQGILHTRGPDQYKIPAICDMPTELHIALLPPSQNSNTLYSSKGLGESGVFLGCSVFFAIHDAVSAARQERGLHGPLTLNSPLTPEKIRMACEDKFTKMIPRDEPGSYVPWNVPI
Outline: (§1)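 Pooled cryopreserved human hepatocytes (five-donor pool, viability >80%) in Williams E medium, preincubated 30 min at 37°C under O2/CO2 (95/5). Zaleplon 20 μM final, with hydralazine 0–200 μM or 1-aminobenzotriazole 0–1.5 mM co-added, incubated 30 min. Reaction stopped with cold acetonitrile containing internal standard. Oxozaleplon (AO product) and desethylzaleplon (CYP product) measured by LC-MS/MS and expressed as percent of control.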

Aldehyde oxidase [2] = target: T1, Aldehyde oxidase; experiment: Drug metabolism in cryopreserved human hepatocytes assessed as aldehyde oxidase-mediated formation of oxozaleplon at 20 uM after 30 mins by LC-MS/MS analysis; assay type: ADME, cell-based, Hepatocyte; conditions: 0.5 h; outline: as §1
[3] = Drug metabolism in cryopreserved human hepatocytes assessed as CYP450-mediated formation of desethylzaleplon at 20 uM after 30 mins by LC-MS/MS analysis in presence of 25 uM of hydralazine; assay type: ADME, cell-based, Hepatocyte; conditions: 0.5 h; outline: as §1
Aldehyde oxidase [4] = target: T1, Aldehyde oxidase; conditions: hepatocytes, 2 h, 10 µM
Aldehyde oxidase [5] = target: T1, Aldehyde oxidase; conditions: hepatocytes, 2 h, 10 µM; remark: listed apart in the source
[6] = Drug metabolism in cryopreserved human hepatocytes assessed as CYP450-mediated formation of desethylzaleplon at 20 uM after 30 mins by LC-MS/MS analysis; assay type: ADME, cell-based, Hepatocyte; conditions: 0.5 h; outline: as §1
Aldehyde oxidase [7] = target: T1, Aldehyde oxidase; experiment: Inhibition of aldehyde oxidase in human liver cytosol assessed as production of oxozoniporide
[8] = Drug metabolism in cryopreserved human hepatocytes assessed as CYP450-mediated formation of desethylzaleplon at 20 uM after 30 mins by LC-MS/MS analysis in presence of 50 uM hydralazine; assay type: ADME, cell-based, Hepatocyte; conditions: 0.5 h; outline: as §1
[9] = Drug metabolism in cryopreserved human hepatocytes assessed as CYP450-mediated formation of desethylzaleplon at 50 uM after 30 mins by LC-MS/MS analysis; assay type: ADME, cell-based, Hepatocyte; conditions: 0.5 h
Aldehyde oxidase [10] = target: T1, Aldehyde oxidase; experiment: Drug metabolism in cryopreserved human hepatocytes assessed as aldehyde oxidase-mediated formation of oxozaleplon at 50 uM after 30 mins by LC-MS/MS analysis; assay type: ADME, cell-based, Hepatocyte; conditions: 0.5 h
CYP2C8 [11] = target: T2, CYP2C8 (Homo sapiens, UniProt P10632); experiment: Inhibition of CYP2C8 in human liver microsomes assessed as residual activity using paclitaxel as substrate at 50 uM relative to control; conditions: probe paclitaxel
T2 sequence (P10632 whole entry): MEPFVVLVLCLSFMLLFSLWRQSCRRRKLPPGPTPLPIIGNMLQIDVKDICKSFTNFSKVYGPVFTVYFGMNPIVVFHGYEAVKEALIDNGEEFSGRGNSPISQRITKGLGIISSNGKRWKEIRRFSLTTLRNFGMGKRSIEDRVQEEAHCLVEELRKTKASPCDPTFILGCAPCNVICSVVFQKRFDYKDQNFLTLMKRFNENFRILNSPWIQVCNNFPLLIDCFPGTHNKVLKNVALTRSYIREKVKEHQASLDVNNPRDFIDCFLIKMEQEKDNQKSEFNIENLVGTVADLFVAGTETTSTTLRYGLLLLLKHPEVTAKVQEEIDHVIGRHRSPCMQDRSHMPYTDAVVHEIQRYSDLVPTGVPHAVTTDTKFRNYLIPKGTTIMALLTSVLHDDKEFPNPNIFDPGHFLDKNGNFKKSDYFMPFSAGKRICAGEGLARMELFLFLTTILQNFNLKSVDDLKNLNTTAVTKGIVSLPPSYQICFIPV

CYP3A [12] = target: T3, CYP3A (Homo sapiens, UniProt P08684+P20815+P24462+Q9HB55); experiment: Inhibition of CYP3A in human liver microsomes assessed as residual activity using midazolam as substrate at 50 uM relative to control; conditions: probe midazolam
CYP2C19 [13] = target: T4, CYP2C19 (Homo sapiens, UniProt P33261); experiment: Inhibition of CYP2C19 in human liver microsomes assessed as residual activity using S-mephenytoin as substrate at 50 uM relative to control; conditions: probe S-mephenytoin
CYP1A2 [14] = target: T5, CYP1A2 (Homo sapiens, UniProt P05177); experiment: in vitro; conditions: liver microsomes, probe phenacetin
T5 sequence (P05177 whole entry): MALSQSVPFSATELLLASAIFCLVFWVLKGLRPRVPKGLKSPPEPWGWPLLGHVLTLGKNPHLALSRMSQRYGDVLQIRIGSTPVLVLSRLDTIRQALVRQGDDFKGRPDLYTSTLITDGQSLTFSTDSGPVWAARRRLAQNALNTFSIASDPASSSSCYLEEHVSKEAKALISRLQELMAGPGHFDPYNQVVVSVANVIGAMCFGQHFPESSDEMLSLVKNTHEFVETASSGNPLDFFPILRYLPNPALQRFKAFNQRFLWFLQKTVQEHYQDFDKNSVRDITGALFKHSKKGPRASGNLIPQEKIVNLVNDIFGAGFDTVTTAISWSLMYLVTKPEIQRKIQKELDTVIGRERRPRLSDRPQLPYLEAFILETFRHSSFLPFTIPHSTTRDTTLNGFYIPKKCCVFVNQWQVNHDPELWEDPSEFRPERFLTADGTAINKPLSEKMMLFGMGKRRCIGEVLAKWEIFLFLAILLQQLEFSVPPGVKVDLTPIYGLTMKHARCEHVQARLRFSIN

CYP3A [15] = target: T3, CYP3A; experiment: in vitro; conditions: liver microsomes, probe midazolam
CYP2C19 [16] = target: T4, CYP2C19; experiment: in vitro; conditions: liver microsomes, probe S-mephenytoin
CYP2C8 [17] = target: T2, CYP2C8; experiment: in vitro; conditions: liver microsomes, probe paclitaxel
CYP2D6 [18] = target: T6, CYP2D6 (Homo sapiens, UniProt P10635); experiment: Inhibition of CYP2D6 in human liver microsomes assessed as residual activity using dextromethorphan as substrate at 50 uM relative to control; conditions: probe dextromethorphan
CYP1A2 [19] = target: T5, CYP1A2; experiment: Inhibition of CYP1A2 in human liver microsomes assessed as residual activity using phenacetin as substrate at 50 uM relative to control; conditions: probe phenacetin
CYP2C9 [20] = target: T7, CYP2C9 (Homo sapiens, UniProt P11712); experiment: Inhibition of CYP2C9 in human liver microsomes assessed as residual activity using diclofenac as substrate at 50 uM relative to control; conditions: probe diclofenac
CYP2D6 [21] = target: T6, CYP2D6; experiment: in vitro; conditions: liver microsomes, probe dextromethorphan
CYP2C9 [22] = target: T7, CYP2C9; experiment: in vitro; conditions: liver microsomes, probe diclofenac
[23] = Drug level in cryopreserved human hepatocytes assessed as CYP450-mediated metabolite formation treated with 20 uM of zaleplon after 30 mins by LC-MS/MS analysis; assay type: ADME, cell-based, Hepatocyte; conditions: 0.5 h; outline: as §1

T7 sequence (P11712 whole entry): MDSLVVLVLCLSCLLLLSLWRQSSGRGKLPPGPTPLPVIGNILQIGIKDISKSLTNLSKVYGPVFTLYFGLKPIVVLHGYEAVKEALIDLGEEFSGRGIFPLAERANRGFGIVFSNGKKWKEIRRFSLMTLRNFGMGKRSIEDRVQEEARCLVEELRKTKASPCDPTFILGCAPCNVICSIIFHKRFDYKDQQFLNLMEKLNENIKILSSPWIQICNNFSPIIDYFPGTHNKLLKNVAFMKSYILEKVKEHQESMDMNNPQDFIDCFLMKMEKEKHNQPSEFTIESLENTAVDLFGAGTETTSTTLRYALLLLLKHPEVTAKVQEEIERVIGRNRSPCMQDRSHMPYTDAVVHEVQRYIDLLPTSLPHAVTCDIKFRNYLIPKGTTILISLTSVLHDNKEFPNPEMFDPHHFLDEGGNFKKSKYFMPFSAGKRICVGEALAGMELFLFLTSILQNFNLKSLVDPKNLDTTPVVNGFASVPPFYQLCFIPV
T6 sequence (P10635 whole entry): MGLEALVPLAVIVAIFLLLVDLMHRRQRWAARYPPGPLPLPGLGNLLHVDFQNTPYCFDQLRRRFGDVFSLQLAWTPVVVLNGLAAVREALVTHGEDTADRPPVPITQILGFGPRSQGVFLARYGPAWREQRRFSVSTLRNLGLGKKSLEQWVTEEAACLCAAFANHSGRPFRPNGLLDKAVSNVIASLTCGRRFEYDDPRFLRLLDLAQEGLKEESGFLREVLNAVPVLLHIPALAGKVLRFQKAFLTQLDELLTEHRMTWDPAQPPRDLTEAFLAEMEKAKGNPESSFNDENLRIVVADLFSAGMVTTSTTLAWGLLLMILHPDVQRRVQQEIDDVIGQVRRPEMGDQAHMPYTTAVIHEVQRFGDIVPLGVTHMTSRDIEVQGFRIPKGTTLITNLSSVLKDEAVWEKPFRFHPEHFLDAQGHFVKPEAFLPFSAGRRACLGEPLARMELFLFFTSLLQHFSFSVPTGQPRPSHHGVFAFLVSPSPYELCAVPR
T4 sequence (P33261 whole entry): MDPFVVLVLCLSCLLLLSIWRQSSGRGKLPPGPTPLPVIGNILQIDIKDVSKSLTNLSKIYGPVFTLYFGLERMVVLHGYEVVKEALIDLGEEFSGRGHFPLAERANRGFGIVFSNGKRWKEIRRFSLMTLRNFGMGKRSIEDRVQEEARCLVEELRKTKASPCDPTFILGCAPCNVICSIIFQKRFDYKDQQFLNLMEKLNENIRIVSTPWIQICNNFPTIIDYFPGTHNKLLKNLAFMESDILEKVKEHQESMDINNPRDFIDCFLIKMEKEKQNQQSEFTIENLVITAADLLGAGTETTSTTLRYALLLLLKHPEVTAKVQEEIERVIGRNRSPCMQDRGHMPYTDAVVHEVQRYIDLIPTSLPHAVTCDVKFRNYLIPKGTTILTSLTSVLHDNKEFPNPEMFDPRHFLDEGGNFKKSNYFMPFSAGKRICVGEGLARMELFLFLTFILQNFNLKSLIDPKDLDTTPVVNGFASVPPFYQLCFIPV

In the case of `CCN(C(C)=O)c1cccc(-c2ccnc3c(C#N)cnn23)c1` [ZALEPLON], the Drug metabolism (Aldehyde oxidase [1]) is reported as “metabolite_detected”, the Drug metabolism (Aldehyde oxidase [2]) is reported as “metabolite_detected” and the Drug metabolism [3] is reported as “metabolite_detected”. For the same compound, the Fm (Aldehyde oxidase [4]) was 0.56, the Fm (Aldehyde oxidase [5]) was 0.7 and the Drug metabolism [6] was “metabolite_detected”. For the same compound, the Ki (Aldehyde oxidase [7]) was 83 µM, the kinact (Aldehyde oxidase [7]; human, liver cytosol) was 0.00105 s⁻¹ and the Drug metabolism [8] was “metabolite_not_detected”.

With `CCN(C(C)=O)c1cccc(-c2cc(=O)[nH]c3c(C#N)cnn23)c1` the Drug metabolism [9] was “metabolite_not_detected” and the Drug metabolism (Aldehyde oxidase [10]) was “metabolite_not_detected”.

Work on `NNc1nncc2ccccc12` [HYDRALAZINE] yielded an activity at 50 µM (CYP2C8 [11]) of 95%, an activity at 50 µM (CYP3A [12]) of 76% and an activity at 50 µM (CYP2C19 [13]) of 90%. It also gave an activity at 25 µM (CYP1A2 [14]) of 100%, an activity at 25 µM (CYP3A [15]) of 98% and an activity at 25 µM (CYP2C19 [16]) of 103%. For the same compound, the activity at 25 µM (CYP2C8 [17]) was 108%, the activity at 50 µM (CYP2D6 [18]) was 77% and the activity at 50 µM (CYP1A2 [19]) was 89%. It also gave an activity at 50 µM (CYP2C9 [20]) of 95%, an activity at 25 µM (CYP2D6 [21]) of 92% and an activity at 25 µM (CYP2C9 [22]) of 105%.

Compound `COc1ccc2c(c1)[C@]13CCCC[C@@H]1[C@H](C2)N(C)CC3` [DEXTROMETHORPHAN] has a Fm (Aldehyde oxidase [4]) of 0.39.

Compound `Cc1ncc2n1-c1ccc(Cl)cc1C(c1ccccc1F)=NC2` [MIDAZOLAM] has a Fm (Aldehyde oxidase [4]) of 0.05 and a Fm (Aldehyde oxidase [5]) of 0.08.

`CCNC(=O)OC1CCN(c2nncc3cc(OC)c(OC)cc23)CC1` [CARBAZERAN] showed a Fm (Aldehyde oxidase [4]) of 0.55 and a Fm (Aldehyde oxidase [5]) of 0.49.

`CC[C@H]1OC(=O)[C@H](C)C(=O)[C@H](C)[C@@H](O[C@@H]2O[C@H](C)C[C@H](N(C)C)[C@H]2O)[C@](C)(OC)C[C@@H](C)C(=O)[C@H](C)[C@H]2N(C3CN([C@H](C)c4ccnc5ncccc45)C3)C(=O)O[C@]12C` gave a Fm (Aldehyde oxidase [4]) of 0.61.

Compound `Nc1nc(OCc2ccccc2)c2[nH]cnc2n1` [6-O-BENZYLGUANINE] has a Fm (Aldehyde oxidase [4]) of 0.83.

Compound `CN(C)CCNC(=O)c1cccc2cc3ccccc3nc12` has a Fm (Aldehyde oxidase [4]) of 0.76 and a Fm (Aldehyde oxidase [5]) of 0.53.

For `N=C(N)NC(=O)c1cnn(-c2cccc3ncccc23)c1C1CC1` [ZONIPORIDE], the Fm (Aldehyde oxidase [4]) was 0.55 and the Fm (Aldehyde oxidase [5]) was 0.64.

With `CC(=O)Nc1cccc(-c2ccnc3c(C#N)cnn23)c1` the Drug metabolism [23] was “metabolite_detected”.
